In ChEMBL document CHEMBL3046880, “Syntheses and herbicidal activities of novel triazolinone derivatives” (J Agric Food Chem, 2008):

Columns and labels:
Assay type in all cases: functional
Cerastium arvense [1] = assay: Herbicidal activity against Cerastium arvense assessed as growth inhibition at 150 g of active ingredient/ha administered using post-emergence treatment measured 15 days post treatment protocol under greenhouse conditions
How it was run: (§1)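 Test agents were formulated as 100 g/L emulsified concentrates (DMF solvent, TW-80 emulsifier), diluted with water and sprayed postemergence on pot-grown weeds. Seeds were sown 1-3 cm deep in clay soil (pH 6.5, 1.6% organic matter, 37.3% clay, CEC […]) and grown at 15–30 °C in a greenhouse. Dicots were treated at the two-leaf stage. Untreated and DMF-treated plants served as controls. Activity was scored visually 15 days after treatment.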

Senna tora [2] = assay: Herbicidal activity against Senna tora assessed as growth inhibition at 37.5 g of active ingredient/ha administered using post-emergence treatment measured 15 days post treatment protocol under greenhouse conditions; how it was run: as §1
Brassica juncea [3] = assay: Herbicidal activity against Brassica juncea assessed as growth inhibition at 75 g of active ingredient/ha administered using post-emergence treatment measured 15 days post treatment protocol under greenhouse conditions; how it was run: as §1
Echinochloa crus-galli [4] = assay: Herbicidal activity against Echinochloa crus-galli (barnyard grass) assessed as growth inhibition at 75 g of active ingredient/ha administered using post-emergence treatment measured 15 days post treatment protocol under greenhouse conditions; how it was run: as §1
Senna tora [5] = assay: Herbicidal activity against Senna tora assessed as growth inhibition at 75 g of active ingredient/ha administered using post-emergence treatment measured 15 days post treatment protocol under greenhouse conditions; how it was run: as §1
Chenopodium album [6] = assay: Herbicidal activity against Chenopodium album assessed as growth inhibition at 75 g of active ingredient/ha administered using post-emergence treatment measured 15 days post treatment protocol under greenhouse conditions; how it was run: as §1
Amaranthus retroflexus [7] = assay: Herbicidal activity against Amaranthus retroflexus assessed as growth inhibition at 150 g of active ingredient/ha administered using post-emergence treatment measured 15 days post treatment protocol under greenhouse conditions; how it was run: as §1
Echinochloa crus-galli [8] = assay: Herbicidal activity against Echinochloa crus-galli (barnyard grass) assessed as growth inhibition at 150 g of active ingredient/ha administered using post-emergence treatment measured 15 days post treatment protocol under greenhouse conditions; how it was run: as §1
Portulaca oleracea [9] = assay: Herbicidal activity against Portulaca oleracea assessed as growth inhibition at 75 g of active ingredient/ha administered using post-emergence treatment measured 15 days post treatment protocol under greenhouse conditions; how it was run: as §1
Setaria viridis [10] = assay: Herbicidal activity against Setaria viridis (green foxtail) assessed as growth inhibition at 150 g of active ingredient/ha administered using post-emergence treatment measured 15 days post treatment protocol under greenhouse conditions; how it was run: as §1
Brassica juncea [11] = assay: Herbicidal activity against Brassica juncea assessed as growth inhibition at 150 g of active ingredient/ha administered using post-emergence treatment measured 15 days post treatment protocol under greenhouse conditions; how it was run: as §1
Chenopodium album [12] = assay: Herbicidal activity against Chenopodium album assessed as growth inhibition at 37.5 g of active ingredient/ha administered using post-emergence treatment measured 15 days post treatment protocol under greenhouse conditions; how it was run: as §1
Digitaria sanguinalis [13] = assay: Herbicidal activity against Digitaria sanguinalis (hairy crabgrass) assessed as growth inhibition at 150 g of active ingredient/ha administered using post-emergence treatment measured 15 days post treatment protocol under greenhouse conditions; how it was run: as §1
Brassica juncea [14] = assay: Herbicidal activity against Brassica juncea assessed as growth inhibition at 37.5 g of active ingredient/ha administered using post-emergence treatment measured 15 days post treatment protocol under greenhouse conditions; how it was run: as §1
Eclipta prostrata [15] = assay: Herbicidal activity against Eclipta prostrata assessed as growth inhibition at 75 g of active ingredient/ha administered using post-emergence treatment measured 15 days post treatment protocol under greenhouse conditions; how it was run: as §1
Setaria viridis [16] = assay: Herbicidal activity against Setaria viridis (green foxtail) assessed as growth inhibition at 37.5 g of active ingredient/ha administered using post-emergence treatment measured 15 days post treatment protocol under greenhouse conditions; how it was run: as §1
Digitaria sanguinalis [17] = assay: Herbicidal activity against Digitaria sanguinalis (hairy crabgrass) assessed as growth inhibition at 75 g of active ingredient/ha administered using post-emergence treatment measured 15 days post treatment protocol under greenhouse conditions; how it was run: as §1
Cerastium arvense [18] = assay: Herbicidal activity against Cerastium arvense assessed as growth inhibition at 37.5 g of active ingredient/ha administered using post-emergence treatment measured 15 days post treatment protocol under greenhouse conditions; how it was run: as §1
Setaria viridis [19] = assay: Herbicidal activity against Setaria viridis (green foxtail) assessed as growth inhibition at 75 g of active ingredient/ha administered using post-emergence treatment measured 15 days post treatment protocol under greenhouse conditions; how it was run: as §1
Senna tora [20] = assay: Herbicidal activity against Senna tora assessed as growth inhibition at 150 g of active ingredient/ha administered using post-emergence treatment measured 15 days post treatment protocol under greenhouse conditions; how it was run: as §1
Cerastium arvense [21] = assay: Herbicidal activity against Cerastium arvense assessed as growth inhibition at 75 g of active ingredient/ha administered using post-emergence treatment measured 15 days post treatment protocol under greenhouse conditions; how it was run: as §1
Amaranthus retroflexus [22] = assay: Herbicidal activity against Amaranthus retroflexus assessed as growth inhibition at 75 g of active ingredient/ha administered using post-emergence treatment measured 15 days post treatment protocol under greenhouse conditions; how it was run: as §1
Portulaca oleracea [23] = assay: Herbicidal activity against Portulaca oleracea assessed as growth inhibition at 37.5 g of active ingredient/ha administered using post-emergence treatment measured 15 days post treatment protocol under greenhouse conditions; how it was run: as §1
Amaranthus retroflexus [24] = assay: Herbicidal activity against Amaranthus retroflexus assessed as growth inhibition at 37.5 g of active ingredient/ha administered using post-emergence treatment measured 15 days post treatment protocol under greenhouse conditions; how it was run: as §1
Portulaca oleracea [25] = assay: Herbicidal activity against Portulaca oleracea assessed as growth inhibition at 150 g of active ingredient/ha administered using post-emergence treatment measured 15 days post treatment protocol under greenhouse conditions; how it was run: as §1
Chenopodium album [26] = assay: Herbicidal activity against Chenopodium album assessed as growth inhibition at 150 g of active ingredient/ha administered using post-emergence treatment measured 15 days post treatment protocol under greenhouse conditions; how it was run: as §1
Digitaria sanguinalis [27] = assay: Herbicidal activity against Digitaria sanguinalis (hairy crabgrass) assessed as growth inhibition at 37.5 g of active ingredient/ha administered using post-emergence treatment measured 15 days post treatment protocol under greenhouse conditions; how it was run: as §1
Echinochloa crus-galli [28] = assay: Herbicidal activity against Echinochloa crus-galli (barnyard grass) assessed as growth inhibition at 37.5 g of active ingredient/ha administered using post-emergence treatment measured 15 days post treatment protocol under greenhouse conditions; how it was run: as §1
Eclipta prostrata [29] = assay: Herbicidal activity against Eclipta prostrata assessed as growth inhibition at 37.5 g of active ingredient/ha administered using post-emergence treatment measured 15 days post treatment protocol under greenhouse conditions; how it was run: as §1

Cc1nn(-c2cc(NS(C)(=O)=O)c(Cl)cc2Cl)c(=O)n1C(F)F [SULFENTRAZONE]
growth inhibition (GI) (Cerastium arvense [1]): 100% | growth inhibition (GI) (Senna tora [2]): >80% | growth inhibition (GI) (Brassica juncea [3]): 100% | growth inhibition (GI) (Echinochloa crus-galli [4]): 50% | growth inhibition (GI) (Senna tora [5]): >80% | growth inhibition (GI) (Chenopodium album [6]): 100% | growth inhibition (GI) (Amaranthus retroflexus [7]): 100% | growth inhibition (GI) (Echinochloa crus-galli [8]): <50% | growth inhibition (GI) (Portulaca oleracea [9]): 100% | growth inhibition (GI) (Setaria viridis [10]): >80% | growth inhibition (GI) (Brassica juncea [11]): 100% | growth inhibition (GI) (Chenopodium album [12]): 100% | growth inhibition (GI) (Digitaria sanguinalis [13]): <50% | growth inhibition (GI) (Brassica juncea [14]): >80% | growth inhibition (GI) (Eclipta prostrata [15]): 100% | growth inhibition (GI) (Setaria viridis [16]): <50% | growth inhibition (GI) (Digitaria sanguinalis [17]): 50% | growth inhibition (GI) (Cerastium arvense [18]): >80% | growth inhibition (GI) (Setaria viridis [19]): 50% | growth inhibition (GI) (Senna tora [20]): >80% | growth inhibition (GI) (Cerastium arvense [21]): 100% | growth inhibition (GI) (Amaranthus retroflexus [22]): 100% | growth inhibition (GI) (Portulaca oleracea [23]): 100% | growth inhibition (GI) (Amaranthus retroflexus [24]): 100% | growth inhibition (GI) (Portulaca oleracea [25]): 100% | growth inhibition (GI) (Chenopodium album [26]): 100% | growth inhibition (GI) (Digitaria sanguinalis [27]): 50% | growth inhibition (GI) (Echinochloa crus-galli [28]): 50% | growth inhibition (GI) (Eclipta prostrata [29]): 100%
